One test concerns Influenza A virus. Description: Antiviral activity against influenza virus type A H1N1 in MDCK cells assessed as inhibition of virus-induced cytopathic effect. Type of test: functional, organism-based. Summed up:
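Two-fold serial dilutions were applied to cell monolayers, starting at the maximal noncytotoxic concentration. An equal volume of virus at 100 TCID50/mL was added, with an untreated infected control. Plates were held at 37 °C, humidified, for 2–5 days. CPE was scored 0–4 and expressed as percent of virus control. IC50 (µg/mL), the concentration halving CPE, was read from graphic plots.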
(In general: Damage to the host cells serves as the signal in cytopathic effect assays.)

Test [1] in a line: Selectivity index, ratio of CC50 for MDCK cells to IC50 for influenza virus type A H1N1. The test is classed as functional. The method in brief: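 SI was computed as CC50/IC50. CC50 came from microscopic morphology scoring (0–4) of monolayers after 2–5 days at 37 °C. IC50 came from CPE scoring of cells infected at 100 TCID50/mL and treated with two-fold dilutions for 2–5 days at 37 °C. Both values were read from graphic plots.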

The text below walks through data of ChEMBL document CHEMBL1151177, “Antiviral flavonoids from the seeds of Aesculus chinensis” (J Nat Prod, 2004).

SMILES strings stand for the structures. In brackets after ≈: the same amount, converted by molar mass. Some results are limits rather than exact numbers.

With `O=c1c(O[C@@H]2O[C@H](CO)[C@@H](O)[C@H](O)[C@H]2O[C@@H]2OC[C@@H](O)[C@H](O)[C@H]2O)c(-c2ccc(O)cc2)oc2cc(O)cc(O)c12`, in the test with Influenza A virus, the CC50 (usually the concentration giving 50% cytotoxicity) was determined as 46.9 µg/mL (≈ 80.8 µM) and the concentration for half-maximal inhibition (IC50) (in general, the concentration that gives 50% inhibition) is more than 100 µg/mL. Moreover, the “Ratio CC50/IC50” value in test [1] is recorded as less than 0.5.
For the molecule `O=c1c(O[C@@H]2O[C@H](CO[C@@H]3O[C@H](CO)[C@@H](O)[C@H](O)[C@H]3O)[C@@H](O)[C@H](O)[C@H]2O[C@@H]2OC[C@@H](O)[C@H](O)[C@H]2O)c(-c2ccc(O)cc2)oc2cc(O)cc(O)c12`, in the test with Influenza A virus, the CC50 turned out to be 107 µg/mL (≈ 144 µM) and the IC50 is more than 100 µg/mL. Also, the “Ratio CC50/IC50” value in test [1] is less than 1.1.
On to `O=c1c(O[C@@H]2O[C@H](CO)[C@@H](O)[C@H](O)[C@H]2O[C@@H]2OC[C@@H](O)[C@H](O)[C@H]2O)c(-c2ccc(O)c(O)c2)oc2cc(O)cc(O)c12`, for which, in the test on Influenza A virus, the CC50 stood at 198 µg/mL (≈ 331 µM) and the concentration for half-maximal inhibition (IC50) is more than 200 µg/mL. Also, in test [1], the “Ratio CC50/IC50” value is on record as less than 1.
Consider `O=c1c(O[C@@H]2O[C@H](CO)[C@@H](O)[C@H](O)[C@H]2O[C@@H]2OC[C@@H](O)[C@H](O)[C@H]2O)c(-c2ccc(O)c(O[C@@H]3O[C@H](CO)[C@@H](O)[C@H](O)[C@H]3O)c2)oc2cc(O)cc(O)c12`, for which, in the test with Influenza A virus, the CC50 is more than 322 µg/mL and the IC50 was more than 500 µg/mL.
As for `C[C@@H]1O[C@@H](Oc2c(-c3ccc(O)cc3)oc3cc(O)cc(O)c3c2=O)[C@H](O)[C@H](O)[C@H]1O[C@@H]1O[C@H](CO)[C@@H](O)[C@H](O)[C@H]1O`, in the test with Influenza A virus, the CC50 turned out to be 375 µg/mL (≈ 631 µM) and the IC50 is more than 500 µg/mL. Moreover, the “Ratio CC50/IC50” value in test [1] is listed as less than 0.8.
`COc1ccc(-c2oc3cc(O)cc(O)c3c(=O)c2O[C@@H]2O[C@H](CO)[C@@H](O)[C@H](O)[C@H]2O[C@@H]2OC[C@@H](O)[C@H](O)[C@H]2O)cc1O[C@@H]1O[C@H](CO)[C@@H](O)[C@H](O)[C@H]1O` [AESCUFLAVOSIDE A]: in the test on Influenza A virus, the CC50 came to 322 µg/mL (≈ 417 µM) and the IC50 was more than 500 µg/mL. The “Ratio CC50/IC50” value in test [1] is less than 0.6.
As for `C[C@@H]1O[C@@H](OC[C@H]2O[C@@H](Oc3c(-c4ccc(O)c(O[C@@H]5O[C@H](CO)[C@@H](O)[C@H](O)[C@H]5O)c4)oc4cc(O)cc(O)c4c3=O)[C@H](O[C@@H]3OC[C@@H](O)[C@H](O)[C@H]3O)[C@@H](O)[C@@H]2O)[C@H](O)[C@H](O)[C@H]1O` [AESCUFLAVOSIDE], in the test on Influenza A virus, the CC50 is 108 µg/mL (≈ 119 µM) and the IC50 is more than 100 µg/mL. The “Ratio CC50/IC50” value in test [1] is on record as less than 1.1.
Regarding `O=c1c(O[C@@H]2O[C@H](CO)[C@@H](O)[C@H](O)[C@H]2O)c(-c2ccc(O)cc2)oc2cc(O)cc(O)c12` [ASTRAGALIN], in the test with Influenza A virus, the CC50 came to 392 µg/mL (≈ 875 µM) and the IC50 worked out at 24.5 µg/mL (≈ 54.6 µM). In addition, in test [1], the “Ratio CC50/IC50” value worked out at 16.
As to `O=c1c(O[C@@H]2O[C@H](CO)[C@@H](O)[C@H](O)[C@H]2O)c(-c2ccc(O)c(O)c2)oc2cc(O)cc(O)c12` [ISOQUERCETIN], in the test with Influenza A virus, the CC50 is more than 400 µg/mL and the IC50 is more than 500 µg/mL.
On to `NC(=O)c1ncn([C@@H]2O[C@H](CO)[C@@H](O)[C@H]2O)n1` [RIBAVIRIN], for which, in the test with Influenza A virus, the half-maximal cytotoxic concentration (CC50) is more than 125 µg/mL and the IC50 stood at 62.5 µg/mL (≈ 256 µM).
For `O=c1c(O[C@@H]2O[C@H](CO)[C@H](O)[C@H](O)[C@H]2O)c(-c2ccc(O)cc2)oc2cc(O)cc(O)c12` [TRIFOLIN], in the test with Influenza A virus, the CC50 is 215 µg/mL (≈ 480 µM) and the IC50 is more than 300 µg/mL. Also, the “Ratio CC50/IC50” value in test [1] is less than 0.7.
